Data set [1] is filed under the species Canis familiaris. Put plainly: Cardiotoxicity in dog assessed as free plasma concentration causing cardiovascular collapse measured after 20 mins. Type of data set: toxicity, organism-based, Canis lupus familiaris.
The subject of data set [2] is Lipid bilayer. Put plainly: Binding affinity to DPH-labeled liposomal membrane containing 40 mol% cholesterol assessed as increase in membrane fluidity by measuring decrease in DPH fluorescence polarization at 200 uM after 5 mins by spectrofluorometry. In outline:
(§1)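 Fresh DPH-labeled liposomes (ethanol injection into HEPES pH 7.4 with NaCl/KCl) contained 0–45 mol% cholesterol, with the remaining lipids POPC/POPE/CL/POPS/POPI/SM at 25:16:10:3:3:3. Enantiomer pairs were tested on the same day. Each was given at 200 uM final with DMSO at 0.5% v/v, and vehicle controls matched. After 5 min at 37 °C, DPH fluorescence polarization was measured. Values are % polarization change relative to control, mean ± SEM, n=7.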

Data set [3] concerns Lipid bilayer. The data set can be described thus: Binding affinity to DPH-labeled liposomal membrane without cholesterol assessed as increase in membrane fluidity by measuring decrease in DPH fluorescence polarization after 5 mins by spectrofluorometry. The procedure, abridged: as §1
Data set [4] relates to Lipid bilayer. Put plainly: Binding affinity to DPH-labeled liposomal membrane containing 20 mol% cardiolipin 40 mol% cholesterol assessed as increase in membrane fluidity by measuring decrease in DPH fluorescence polarization at 200 uM after 5 mins by spectrofluorometry. The procedure, abridged:
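DPH-labeled liposomes made by ethanol injection (10 mM total lipid, 50 uM DPH in the injected stock) into 10 mM HEPES pH 7.4 with 125 mM NaCl and 25 mM KCl. Membranes held 0 or 20 mol% cardiolipin, with or without 40 mol% cholesterol, and POPC/POPE/POPS/POPI/SM at 25:16:3:3:3. Drug was added at 200 uM final in 0.5% DMSO, incubated 37 °C for 5 min, and DPH polarization read. Results are % change vs DMSO control, mean ± SEM, n=7.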

Data set [5] relates to Lipid bilayer. Put plainly: Binding affinity to DPH-labeled liposomal membrane containing 5 to 45 mol% cholesterol assessed as increase in membrane fluidity by measuring decrease in DPH fluorescence polarization after 5 mins by spectrofluorometry. In outline:
as §1

The test system of data set [6] is Lipid bilayer. Put plainly: Increase in membrane fluidity in DPH-labeled liposomal membrane containing 40 mol% cholesterol assessed as change in DPH fluorescence polarization at 200 uM after 5 mins by spectrofluorometry relative to control. Type of data set: cell membranes. The procedure, abridged: as §1
The species entered for data set [7] is Canis familiaris. The data set can be described thus: Cardiotoxicity in dog assessed as total plasma concentration causing cardiovascular collapse measured after 20 mins. Type of data set: toxicity, organism-based, Canis lupus familiaris.
Data set [8] has as its system Lipid bilayer. Put plainly: Increase in membrane fluidity in DPH-labeled liposomal membrane containing 20 mol% cardiolipin 40 mol% cholesterol assessed as change in DPH fluorescence polarization at 200 uM after 5 mins by spectrofluorometry relative to liposome without cardiolipin.

Activity calls are given as the source filed them. No cut-off for these calls is given here.

For the compound `CCCCN1CCCCC1C(=O)Nc1c(C)cccc1C` (racemic) [BUPIVACAINE], the Activity in the data set listed under Canis familiaris [1] was 10 µM; in the data set filed under Canis familiaris [7], 39 µM. Besides, the outcome with Lipid bilayer [2], with Lipid bilayer [3], in the data set on Lipid bilayer [4] and with Lipid bilayer [5] was Active. Besides, the fold change (FC) with Lipid bilayer [6] turned out to be 1.7.

For `CCCCN1CCCC[C@H]1C(=O)Nc1c(C)cccc1C` [LEVOBUPIVACAINE], the values for the Activity in the data set filed under Canis familiaris [1] and in the data set listed under Canis familiaris [7] were 17 µM and 49 µM, respectively. Besides, the outcome in the data set with Lipid bilayer [2], in the data set with Lipid bilayer [3] and in the data set on Lipid bilayer [4] was Active. Moreover, the values for the fold change (FC) in the data set on Lipid bilayer [8] and with Lipid bilayer [6] were 3.7 and 1.4, respectively.

With `CCCCN1CCCC[C@@H]1C(=O)Nc1c(C)cccc1C`, the result with Lipid bilayer [2], in the data set on Lipid bilayer [3], with Lipid bilayer [4] and in the data set on Lipid bilayer [5] was Active. For the same compound, the fold change (FC) in the data set with Lipid bilayer [8] worked out at 3.7.

Consider `CCCN1CCCC[C@H]1C(=O)Nc1c(C)cccc1C` [ROPIVACAINE], for which the Activity in the data set filed under Canis familiaris [1] came to 36 µM; in the data set filed under Canis familiaris [7], 64 µM. For the same compound, the fold change (FC) with Lipid bilayer [6] came out at 1.

Source of the values: ChEMBL document CHEMBL1817630, “Stereostructure-based differences in the interactions of cardiotoxic local anesthetics with cholesterol-containing biomimetic membranes” (Bioorg Med Chem, 2011).
